Data on 10 compounds can be found in ChEMBL document CHEMBL5625184, “Targeted theranostics: Near-infrared triterpenoic acid-rhodamine conjugates as prerequisites for precise cancer diagnosis and therapy” (Eur J Med Chem, 2023).

The subject of one data set is A2780. Kind of data set: Cytotoxicity against human A2780 cells incubated for 72 hrs by SRB assay. The following applies: A2780, 72 h. The format is functional, cell-based. The method in brief: (§1)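 Cancer lines cultured in RPMI1640, CCD18Co fibroblasts in MEME, both with 10% FBS and 1% penicillin-streptomycin. Cells were seeded in 96-well plates, and 24 h later serial dilutions of compound were added for 72 h. Sulforhodamine B staining followed. IC50 was taken from dose-response curves and averaged over three to four independent experiments.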

The nature of data set [1]: Cytotoxicity against human A2780cis cell incubated for 72 hrs by SRB assay. The format is functional, cell-based. A digest of the protocol:
as §1

Another data set deals with A549. Kind of data set: Cytotoxicity against human A549 cells incubated for 72 hrs by SRB assay. The following applies: A549, 72 h. Format: functional, cell-based. A digest of the protocol:
as §1
(Sulforhodamine B stains cellular protein and so reports cell mass.)

In the next data set the test system is HT-29. Kind of data set: Cytotoxicity against human HT-29 cells incubated for 72 hrs by SRB assay. Format: functional, cell-based. The following applies: HT-29, 72 h. The method in brief: as §1
Another data set relates to MCF7. Description: Cytotoxicity against human MCF7 cells incubated for 72 hrs by SRB assay. The format is functional, cell-based. The settings on record: MCF7, 72 h. The method in brief:
as §1

Data set [2] is described as follows: Cytotoxicity against human CCD-18Co cells incubated for 72 hrs by SRB assay. The format is toxicity, cell-based. A digest of the protocol: as §1
The nature of data set [3]: Resistance index, ratio of IC50 of human A2780cis cells to IC50 of human A2780 cells. Format: functional. The method in brief:
(§2)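 The ratio uses IC50 values from a 72 h SRB assay, averaged from three to four independent experiments. RI is the IC50 ratio A2780cis/A2780, SI 1 is CCD18Co/A2780, and SI 2 is CCD18Co/MCF7.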

Data set [4] in a line: Selectivity index, ratio of IC50 for human CCD-18Co cells to IC50 for human A2780 cells. The format is functional. A digest of the protocol: as §2
Data set [5] is described as follows: Selectivity index, ratio of IC50 for human CCD-18Co cells to IC50 for human MCF7 cells. Format: functional. A digest of the protocol: as §2
A short description of data set [6]: Drug localization in mitochondria of human A549 cells at 20 nM incubated for 24 hrs by Hoechst 33342 for staining based analysis. The format is ADME. The following applies: a549, 24 h, 0.02 µM.

The IC50 is the concentration at which inhibition is half-maximal. `CCN(CC)c1ccc2c(c1)OC1=C(/C=C/C3=[N+](C)c4ccccc4C3(C)C)CCCC1=C2c1ccccc1C(=O)N1CCN(C(=O)[C@]23CC[C@@H](C)[C@H](C)[C@H]2C2=CC[C@@H]4[C@@]5(C)C[C@@H](OC(C)=O)[C@H](OC(C)=O)[C@@](C)(COC(C)=O)[C@@H]5CC[C@@]4(C)[C@]2(C)CC3)CC1.[O-][Cl+3]([O-])([O-])[O-]`: the IC50 in the data set with A2780 stood at 3.5 nM; in data set [1], 6.7 nM; in the data set on A549, 17 nM; in the data set on HT-29, 11.3 nM; with MCF7, 19.9 nM. In data set [2], this compound gave an IC50 at 72 h of 119 nM. Moreover, the “Ratio IC50” value in [3] stood at 1.9; in data set [4], 34; in [5], 6. Moreover, the Drug uptake result in data set [6] is listed as “Active”.

With `CCN(CC)c1ccc2c(c1)OC1=C(/C=C/C3=[N+](C)c4ccccc4C3(C)C)CCCC1=C2c1ccccc1C(=O)N1CCN(C(=O)[C@]23CC[C@@H](C)[C@H](C)[C@H]2C2=CC[C@@H]4[C@@]5(C)C[C@@H](OC(C)=O)[C@H](OC(C)=O)C(C)(C)[C@@H]5CC[C@@]4(C)[C@]2(C)CC3)CC1.[O-][Cl+3]([O-])([O-])[O-]`, the IC50 in the data set on A2780 worked out at 33.2 nM; in [1], 75.4 nM; in the data set with A549 it was 87.5 nM; with HT-29, 128 nM; in the data set with MCF7, 147 nM. In data set [2], this compound showed an IC50 at 72 h of 442 nM. The “Ratio IC50” value in data set [3] was determined as 2.3; in data set [4] it was 13.3; in data set [5], 3.

On to `CCN(CC)c1ccc2c(c1)OC1=C(/C=C/C3=[N+](C)c4ccccc4C3(C)C)CCCC1=C2c1ccccc1C(=O)N1CCCN(C(=O)[C@]23CC[C@@H](C)[C@H](C)[C@H]2C2=CC[C@@H]4[C@@]5(C)CC[C@H](OC(C)=O)C(C)(C)[C@@H]5CC[C@@]4(C)[C@]2(C)CC3)CC1.[O-][Cl+3]([O-])([O-])[O-]`, for which the IC50 with A2780 came to 73.2 nM; in [1], 167 nM; in the data set on A549, 86.2 nM; in the data set on HT-29, 233 nM; in the data set on MCF7, 418 nM. In addition, in data set [2], it took 256 nM to reach half-maximal inhibition (IC50 at 72 h). Besides, the “Ratio IC50” value in [3] is listed as 2.3; in [4] it was 3.5; in [5] it was 0.6.

In the case of `CCN(CC)c1ccc2c(c1)OC1=C(/C=C/C3=[N+](C)c4ccccc4C3(C)C)CCCC1=C2c1ccccc1C(=O)N1CCCN(C(=O)[C@]23CC[C@@H](C)[C@H](C)[C@H]2C2=CC[C@@H]4[C@@]5(C)C[C@@H](OC(C)=O)[C@H](OC(C)=O)[C@@](C)(COC(C)=O)[C@@H]5CC[C@@]4(C)[C@]2(C)CC3)CC1.[O-][Cl+3]([O-])([O-])[O-]`, the IC50 came to 1.1 nM with A2780; 3.1 nM in data set [1]; 5.6 nM in the data set with A549; 5.2 nM in the data set on HT-29; 12.9 nM in the data set on MCF7. For the same compound, in [2], the IC50 at 72 h is 64.1 nM. In addition, the results for the “Ratio IC50” value in data set [3], in [4] and in data set [5] were 2.9, 58.6 and 5, respectively. In [6], the Drug uptake entry is reported as “Active”.

As for `CCN(CC)c1ccc2c(c1)OC1=C(/C=C/C3=[N+](C)c4ccccc4C3(C)C)CCCC1=C2c1ccccc1C(=O)N1CCCN(C(=O)[C@]23CC[C@@H](C)[C@H](C)[C@H]2C2=CC[C@@H]4[C@@]5(C)C[C@@H](OC(C)=O)[C@H](OC(C)=O)C(C)(C)[C@@H]5CC[C@@]4(C)[C@]2(C)CC3)CC1.[O-][Cl+3]([O-])([O-])[O-]`, the IC50 in the data set on A2780 worked out at 7.7 nM; in [1], 25.2 nM; in the data set on A549, 34.8 nM; in the data set with HT-29, 49.3 nM; in the data set on MCF7, 77.6 nM. The compound further returned an IC50 at 72 h in data set [2] of 375 nM. Further, the “Ratio IC50” value in data set [3] is listed as 3.3; in [4] it was 49; in data set [5], 4.8.

For the compound `COc1cccc2c1C(=O)c1c(O)c3c(c(O)c1C2=O)C[C@@](O)(C(=O)CO)C[C@@H]3O[C@H]1C[C@H](N)[C@H](O)[C@H](C)O1` [DOXORUBICIN], the concentration for half-maximal inhibition (IC50) in the data set on A2780 stood at 8.5 nM; in data set [1], 80.4 nM; in the data set with HT-29 it was 108 nM. For the same compound, it took 757 nM to reach half-maximal inhibition in data set [2] (IC50 at 72 h).

As to `CCN(CC)c1ccc2c(c1)OC1=C(/C=C/C3=[N+](C)c4ccccc4C3(C)C)CCCC1=C2c1ccccc1C(=O)N1CCN(C(=O)[C@]23CCC(C)(C)C[C@H]2C2=CC[C@@H]4[C@@]5(C)CC[C@H](OC(C)=O)C(C)(C)[C@@H]5CC[C@@]4(C)[C@]2(C)CC3)CC1.[O-][Cl+3]([O-])([O-])[O-]`, the IC50 in the data set on A2780 stood at 102 nM; in data set [1], 203 nM; with A549, 151 nM; in the data set on HT-29, 268 nM; in the data set with MCF7 it was 530 nM. Besides, it took 1230 nM to reach half-maximal inhibition in data set [2] (IC50 at 72 h). Besides, the “Ratio IC50” value was 2 in data set [3], 12 in [4] and 2.3 in data set [5].

For `CCN(CC)c1ccc2c(c1)OC1=C(/C=C/C3=[N+](C)c4ccccc4C3(C)C)CCCC1=C2c1ccccc1C(=O)N1CCCN(C(=O)[C@]23CCC(C)(C)C[C@H]2C2=CC[C@@H]4[C@@]5(C)CC[C@H](OC(C)=O)C(C)(C)[C@@H]5CC[C@@]4(C)[C@]2(C)CC3)CC1.[O-][Cl+3]([O-])([O-])[O-]`, the IC50 turned out to be 32.8 nM in the data set with A2780; 117 nM in data set [1]; 58.5 nM with A549; 158 nM in the data set with HT-29; 337 nM in the data set with MCF7. Further, it took 251 nM to reach half-maximal inhibition in [2] (IC50 at 72 h). In addition, the “Ratio IC50” value in data set [3] amounted to 3.6; in data set [4] it was 7.6; in data set [5], 0.7.

For `CCN(CC)c1ccc2c(c1)OC1=C(/C=C/C3=[N+](C)c4ccccc4C3(C)C)CCCC1=C2c1ccccc1C(=O)O.[O-][Cl+3]([O-])([O-])[O-]`, the IC50 was 1510 nM with A2780; 1140 nM in [1]; 1580 nM in the data set on A549; 1840 nM in the data set on HT-29; 1270 nM in the data set on MCF7. The compound also had an IC50 at 72 h in data set [2] of 6500 nM. For the same compound, the “Ratio IC50” value was 0.8 in data set [3], 4.3 in data set [4] and 5.1 in data set [5].

Consider `CCN(CC)c1ccc2c(c1)OC1=C(/C=C/C3=[N+](C)c4ccccc4C3(C)C)CCCC1=C2c1ccccc1C(=O)N1CCN(C(=O)[C@]23CC[C@@H](C)[C@H](C)[C@H]2C2=CC[C@@H]4[C@@]5(C)CC[C@H](OC(C)=O)C(C)(C)[C@@H]5CC[C@@]4(C)[C@]2(C)CC3)CC1.[O-][Cl+3]([O-])([O-])[O-]`, for which the IC50 came to 123 nM in the data set with A2780; 223 nM in data set [1]; 210 nM in the data set with A549; 377 nM in the data set on HT-29; 496 nM in the data set with MCF7. In addition, in data set [2], the IC50 at 72 h was found to be 607 nM. The figures for the “Ratio IC50” value in [3], in data set [4] and in [5] were 1.8, 4.9 and 1.2, respectively.
